Assay [1] concerns OVCAR-8 conditioned media. In words: Cleavage of MMP9 substrate by OVCAR-8 conditioned media. The class given is biochemical, human.
Another assay has as its target mouse MMP9 (Mus musculus, UniProt P41245). The assay is described as follows: Cleavage of substrate by mouse MMP9. Format: biochemical.
A further assay relates to OVCAR-8 tumour nodules. The assay is described as follows: HE4 blood ELISA in orthotopic OVCAR-8 ovarian cancer model. Format: in vivo, mouse. The conditions noted are these: blood biomarker, plasma ELISA; n = 10. A digest of the protocol:
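Female NCr nude mice, 3–4 weeks old, were injected intraperitoneally with 2 × 10⁶ luciferase-expressing OVCAR-8 cells; tumour burden was followed by IVIS luminescence. About 200 μL blood was spiked with EDTA to a final 5 mM and cells were pelleted. Plasma was stored at -20 °C, then HE4 measured by quantikine ELISA per kit protocol.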

Sequence of mouse MMP9 (P41245 108-730): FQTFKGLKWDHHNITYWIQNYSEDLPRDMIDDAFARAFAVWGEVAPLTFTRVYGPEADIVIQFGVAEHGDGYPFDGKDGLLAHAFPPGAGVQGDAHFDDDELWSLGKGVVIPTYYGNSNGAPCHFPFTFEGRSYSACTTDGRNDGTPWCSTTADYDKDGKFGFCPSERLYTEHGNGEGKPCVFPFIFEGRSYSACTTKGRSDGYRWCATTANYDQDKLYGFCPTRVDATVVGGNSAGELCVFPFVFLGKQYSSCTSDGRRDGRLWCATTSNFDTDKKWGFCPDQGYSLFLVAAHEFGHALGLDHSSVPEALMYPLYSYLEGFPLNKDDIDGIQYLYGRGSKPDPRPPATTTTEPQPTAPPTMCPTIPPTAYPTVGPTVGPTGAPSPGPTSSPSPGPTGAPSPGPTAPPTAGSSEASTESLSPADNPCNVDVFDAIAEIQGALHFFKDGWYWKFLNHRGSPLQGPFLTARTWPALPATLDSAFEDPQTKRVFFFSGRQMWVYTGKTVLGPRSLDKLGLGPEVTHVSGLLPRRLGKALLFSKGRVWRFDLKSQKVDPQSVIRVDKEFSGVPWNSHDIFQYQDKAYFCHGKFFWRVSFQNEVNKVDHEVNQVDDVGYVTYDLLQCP

For the molecule `CNC(=O)[C@@H](NC(=O)[C@H](CC(C)C)[C@H](O)C(=O)NO)C(C)(C)C` [Marimistat, reference compound], the “inhibition of cleavage of MMP9 substrate by OVCAR-8 conditioned media” value in assay [1] is recorded as “can be inhibited”.
Turning to “5FAM-GGPLGVRGKK(CPQ2)-PEG2-C [MMP9 substrate]”, the “cleavage by OVCAR-8 conditioned media” value in assay [1] was “can cleave”. For the same molecule, the “cleavage by mouse MMP9” value at mouse MMP9 was “cleaves”.

B1: HE4: clinical blood biomarker secreted by OVCAR-8 cells, measured by ELISA as comparator diagnostic (protein, UniProt Q14508 31-124, looked up)
WAP four-disulfide core …: EKTGVCPELQADQNCTQECVSDSECADNLKCCSAGCATFCSLPNDKEGSCPQVNINFPQLGLCRDQCQVDSQCPGQMKCCRNGCGKVSCVTPNF
In the case of B1, in the assay on OVCAR-8 tumour nodules, the “ROC-AUC at 2-weeks” value is 0.51 and the “ROC-AUC at 3-weeks” value worked out at 0.93.

(Values after paper PMC5621765 (Nature biomedical engineering, 2017).)
